Screens (PubChem)
Insulin prom act = activators of insulin promoter-driven GFP, primary screen, imaging, TRM-6 cells, eGFP reporter, cell count | 130,000 tested, 0.81% active | activation, % at 2 µM | plate-scaled: unstimulated 0, stimulated control 100;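 active = activation at 2 µM above a set limit, confirmed on inspection of the cell images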;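 also: share of cells whose green reporter signal exceeds an intensity cutoff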
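System – human fetal islet-derived TRM-6 cells with tamoxifen-inducible insulin promoter–eGFP reporter · Amount – 1,000 cells per well · Schedule – overnight tamoxifen, then two-day compound incubation at 37 °C · Detection – high-content imaging of fixed cells with Hoechst nuclear stain · Read-out – percent cells above green-intensity threshold, converted to percent activation versus plate controls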
* = called active by the depositor; [ ] = dose if it differs, or a comment. The sample as a whole holds a higher share of hits than the screen did.

SMILES	Insulin prom act
Cc1nnc(SCc2cccc([N+](=O)[O-])c2)[nH]c1=O	7
CCCN1C(=O)/C(=C\C=C2/Sc3ccccc3N2CC)SC1=S	388*
COc1cccc(CSc2nnc(-c3ccc(F)cc3)o2)c1	6
COc1ccc(/C=C/C(=O)Nc2cc(F)ccc2C)cc1S(=O)(=O)N1CCOCC1	0
Cc1ncc([N+](=O)[O-])n1CCOC(=O)Nc1ccc(Cl)c(Cl)c1	0
Cc1sc(NC(=O)C2CCCO2)c(C#N)c1C (centres undefined)	-9
O=c1c2cnn(-c3ccccc3)c2nc(-c2cccs2)n1-c1ccc(Br)cc1	-22
COc1ccc(C(=O)NCCSCc2ccccc2)cc1OC	8
O/C(=C\c1ccc2ccccc2n1)c1ccc(O)cc1O	143
CCN1/C(=C\c2ccc3cc(C)ccc3[n+]2CC)Sc2cc(C)c(C)cc21	413*
CCOC(=O)c1sc(C)c(C(=O)NCC(C)(C)CN(C)C)c1N	-3
CS(=O)(=O)N(CC(N)=O)c1ccc(F)c(Cl)c1	277
C/C(N)=C(/C#N)C(=O)CSc1nc2ccccc2n1CC(C)C	0
CC1CCN(C(=O)c2ccc(S(=O)(=O)Cc3ccccc3F)c([N+](=O)[O-])c2)CC1	5
Cc1cc(N/N=C(/CCC(=O)O)C(=O)O)nc2ccccc12	0
Cc1cc(NS(=O)(=O)c2ccc(NC(=O)NC(C)(C(F)(F)F)C(F)(F)F)cc2)no1	-4
Cc1ccc(-c2ccc(=O)n(CC(=O)N3CCN(c4cc(Cl)ccc4C)CC3)n2)cc1	-9
CCOC(=O)c1oc2ccccc2c1NC(=O)COC	123
Clc1ccccc1-c1nnc2sc(-c3cccs3)nn12	0
CCOC(=O)N1CCN(C(=O)Cc2cccs2)CC1	7
COc1cc(C2C(C(=O)c3ccc(C)o3)=C(O)C(=O)N2c2cc(C)on2)cc(Br)c1O (centres undefined)	5
NS(=O)(=O)c1ccc(CCNC(=O)CSc2nc3ccsc3c(=O)n2CCCCC(=O)O)cc1	-7
Cc1ccc(C(=O)CSc2ncnc3sc4c(c23)CCC(C)C4)cc1 (centres undefined)	-8
Clc1ccc(COc2ccccc2-c2ccnc3ncnn23)cc1	9
Cc1ccc(SCC(=O)NC(=O)c2ccc(S(=O)(=O)N(C)C)cc2)cc1C	-3
SMILES	Insulin prom act
CC1CCN(c2ccccc2NC(=S)NC(=O)c2ccco2)CC1	230*
Cc1cc(=O)[nH]c(N/N=C/C2=C(N3CCOCC3)C(=C\c3ccc(Cl)cc3)/CC2)n1	-3
CCN(CC)c1ccc2cc(-c3nc(-c4ccc(OC)cc4)cs3)c(=O)oc2c1	223*[fluoresces]
O=C(NNC(=O)c1ccc(F)cc1F)c1ccc2c(c1)OCO2	-79
O=C1CCCC(=O)N1c1ccc(O)cc1	267*
COc1ccc(OC)c(NC(=O)CSc2nnc(CNC(=O)COc3ccc(Cl)cc3)o2)c1	129*
O=C(Nc1ccccc1Oc1ccccc1)C1CC1	-8
Cn1cccc1C(=O)OCC(=O)c1cc2ccccc2o1	185*
Cc1ccccc1N(CC(N)=O)S(C)(=O)=O	-10
O=C(CSc1nnc(CCCOc2ccc(Cl)cc2Cl)o1)Nc1ccc(C(=O)O)cc1	4
Cc1cccc(-n2c(N)cc(=O)nc2SCC(=O)Nc2nnc(C)s2)c1	-10
COC(=O)c1ccccc1N1C(=O)C2C(C1=O)[C@H]1C=C[C@@H]2C1 (some centres undefined)	-75
COC(=O)Nc1nn(-c2ccc(OC)cc2)c(=O)c(C#N)c1C	287*
CN1CCN(NC(=O)c2cc(S(=O)(=O)N3CCOCC3)c(Cl)cc2Cl)CC1	-3
COc1cc(/C=C2\C(=O)N(CCC#N)N=C2C)ccc1OCC(=O)Nc1ccccc1	-3
Cc1ccc(/C=C/C(=O)Nc2ccccc2C(N)=O)cc1	3
O=C(Nc1ccccc1)O/N=C/c1ccccc1Cl	87*
COCCCNC(=O)C1CC(=O)N(Cc2ccc(OC)cc2)C1 (centres undefined)	3
CCc1c(C)c(C#N)c2nc3ccccc3n2c1N1CCN(c2cc(C)ccn2)CC1	-3
